Experimental data: PubChem BioAssay AID743256 (The Scripps Research Institute Molecular Screening Center, 2014)
Hit rate of the full screen: of about 2,900 compounds, about 1,300 (45%) were called active.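 How the source made its calls: active means mean inhibition over the triplicate runs exceeds the activity threshold set in the earlier primary screen (cut at about 20% in these data); inactive means the rest.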 The set was probably picked from earlier hits. These entries were drawn from the full list.

Biological target: Disintegrin and metalloproteinase domain-containing protein 10 (Homo sapiens) (UniProt O14672)
Assay: blockers of ADAM10 peptide cleavage – biochemical, FRET, human ADAM10, counter-screen for ADAM17 exosite inhibitor project (AID 743256);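 further: 0% = DMSO wells and 100% = marimastat wells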
Conditions: recombinant ADAM10, EDANS/DABCYL FRET peptide cleavage, 3 h; at 6.95 µM; hits give high values
How it was run: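 System: human ADAM10 metalloprotease enzyme in a cell-free biochemical assay; amount: enzyme 2X stock at 20 nM; signal: FRET fluorescence readout; also added: EDANS/DABCYL DM2 peptide, 2X stock 20 µM; control set: 1 µM marimastat (high) and DMSO (low); times: 30 min plus 3 h, 25 °C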

Disintegrin and metalloproteinase domain-containing protein 10 (Homo sapiens), sequence (O14672 214-748 limits assumed): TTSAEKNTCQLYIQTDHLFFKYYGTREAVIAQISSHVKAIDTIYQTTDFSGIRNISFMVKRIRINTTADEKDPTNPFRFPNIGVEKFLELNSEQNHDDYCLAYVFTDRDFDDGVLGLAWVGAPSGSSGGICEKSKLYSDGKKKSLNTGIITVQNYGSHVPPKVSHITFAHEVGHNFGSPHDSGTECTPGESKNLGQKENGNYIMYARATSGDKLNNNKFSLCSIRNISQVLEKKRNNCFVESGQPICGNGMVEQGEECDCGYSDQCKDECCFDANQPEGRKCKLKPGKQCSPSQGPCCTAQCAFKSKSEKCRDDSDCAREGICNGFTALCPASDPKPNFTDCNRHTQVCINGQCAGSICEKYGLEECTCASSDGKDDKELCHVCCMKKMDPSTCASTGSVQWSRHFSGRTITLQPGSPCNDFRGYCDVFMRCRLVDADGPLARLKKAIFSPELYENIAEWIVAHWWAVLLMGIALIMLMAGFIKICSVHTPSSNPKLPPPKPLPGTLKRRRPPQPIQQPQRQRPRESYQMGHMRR

SMILES | inhibition
CCc1cccc(NC(=O)COC(=O)C2CCN(c3ccc(C(F)(F)F)cn3)CC2)c1 | 25.6% (active)
O=C(Nc1ccc(C(=O)NCc2ccccc2Cl)cc1)C1=CSCCO1 | 9.95% (inactive)
O=C(CSc1nc(Nc2ccccc2)nc(N2CCOCC2)n1)Nc1cc(Cl)ccc1O | 33.4% (active)
Cc1ccc(-n2c(COc3ccccc3)nnc2SCC(=O)Nc2ccc3c(c2)OCCO3)cc1 | 25.8% (active)
Cc1ccccc1C(=O)Nc1ccccc1Sc1ccccc1 | 10.7% (inactive)
O=C(Cc1ccc(Cl)c(Cl)c1)Nc1ccc(SC(F)F)cc1 | 43.3% (active)
O=C(OCc1ccc(-c2ccccc2)cc1)c1cccc(O)c1 | 22.9% (active)
C=CCC[C@@H](Cc1ccc(F)cc1)C(=O)O[C@H](CNC(=O)[C@H](CC=C)CC(=O)N(CCO)Cc1ccccc1)c1ccccc1 | 45.3% (active)
CC[C@@]12C(=O)N(c3ccccc3)C(=O)N1[C@H](c1ccc(Br)cc1)[C@@H]1C(=O)N(C(C)(C)C)C(=O)[C@@H]12 | 6.71% (inactive)
Cc1ccc(S(=O)(=O)NCCSc2ccccc2)cc1[N+](=O)[O-] | 6.91% (inactive)
O=C(CSc1nc(-c2ccccc2)cs1)Nc1cccc([N+](=O)[O-])c1 | 24.3% (active)
CCOc1ccc(N2C(=O)CC(N(CCc3ccc(OC)c(OC)c3)C(=S)Nc3ccccc3)C2=O)cc1 (stereo not given) | 4.08% (inactive)
O=C(Nn1c(SCc2ccc([N+](=O)[O-])cc2)nc2ccccc2c1=O)c1ccc(F)cc1 | 30.6% (active)
C#CCN(C[C@H]1[C@H](OC(=O)NC2CCCC2)[C@H](OC(=O)NC2CCCC2)C[C@H]2C(=O)N(c3ccccc3)C(=O)[C@@H]12)S(=O)(=O)c1ccc(C)cc1 | 19.1% (inactive)
CC(C)(C)c1ccc(S(=O)(=O)NCC2CCN(C(=O)C(=O)c3cc4ccccc4o3)CC2)cc1 | 24.1% (active)
Cc1onc(C(=O)NN)c1-c1csc(COc2ccccc2)n1 | -5.47% (inactive)
COc1ccc(Cn2cc(CN3CCS(=O)(=O)N(Cc4ccc(-c5cccc(Cl)c5)cc4)C(C)C3=O)nn2)cc1 (stereo not given) | 18% (inactive)
COc1ccc(C(=O)Nc2ccc(C3(C#N)CCCC3)cc2)cc1OC | -1.52% (inactive)
Clc1ccc(C(Cn2ccnc2)OCc2ccsc2Cl)c(Cl)c1 (stereo not given) | 22.7% (active)
Cc1cc(C)cc(NS(=O)(=O)c2ccc(Oc3ncc(C(F)(F)F)cc3Cl)cc2)c1 | 39% (active)
COc1cc(C2CC(=O)N3CN(Cc4ccccc4)CSC3=C2C#N)ccc1OCc1ccccc1 (stereo not given) | 26.5% (active)
Cc1ccc(OCCOCCOc2ccc(Br)cc2/C=N\NC(=O)c2ccncc2)cc1 | 13.6% (inactive)
COC(C(=O)Nc1ccc(S(=O)(=O)Nc2ccc(C)c(C)c2)cc1)c1ccccc1 (stereo not given) | 29.4% (active)
CC1(Cc2cccc(C#N)c2)C(=O)Nc2ccc(-c3cccc(C(F)(F)F)c3)cc21 (stereo not given) | 36.6% (active)
Cc1ccc(-c2n[nH]c(=S)n2/N=C/c2cc3c(cc2[N+](=O)[O-])OCO3)cc1 | 4.16% (inactive)
Cn1nc(C(F)(F)F)c(C(=O)Nc2cccc(C(F)(F)F)c2)c1SCc1ccc(Cl)cc1 | 37.8% (active)
O=C(COC(=O)CCCSc1nc2ccccc2[nH]1)Nc1ccc(Oc2ccccc2)cc1 | 39.3% (active)

SMILES | inhibition
CN(C)S(=O)(=O)c1cccc(NC(=O)COC(=O)C2(c3ccccc3F)CCCC2)c1 | 28% (active)
CCOc1ccccc1C1CC(c2cccc(NS(C)(=O)=O)c2)=NN1C(=O)c1ccccc1 (stereo not given) | -1.35% (inactive)
COc1ccc(CN(C)C(=O)CC(c2ccccc2)c2ccccc2)cc1 | 7.1% (inactive)
Cc1ccc(S(=O)(=O)N2CCN(C(=O)COC(=O)c3c(C)cc(C)cc3C)CC2)c(C)c1 | 18.9% (inactive)
O=C(Cc1ncc(C(F)(F)F)cc1Cl)Nc1cccc(Br)c1 | 6.87% (inactive)
COc1ccccc1C(=O)NCC(=O)OCC(=O)NNC(=O)c1ccc(Br)cc1 | 3.18% (inactive)
Cn1c(=O)c2c(nc(N/N=C/c3cccs3)n2Cc2ccc(Br)cc2)n(C)c1=O | -80.2% (inactive)
COc1ccc(C(CNC(=O)c2cc(S(=O)(=O)Nc3cccc(C)c3)ccc2C)N2CCCC2)cc1 (stereo not given) | 6.83% (inactive)
O=C(COC(=O)c1ccccc1)Nc1ccccc1Sc1ccccc1 | 20.3% (active)
C=CCC[C@@H](Cc1ccc(F)cc1)C(=O)OC[C@H](Cc1c[nH]c2ccccc12)NC(=O)[C@@H](CC=C)CC(=O)N(CCO)Cc1ccccc1 | 35.2% (active)
C=C(C)COc1ccc(-c2n[nH]c(C)c2-c2ccccc2)c(O)c1 | 40.8% (active)
CC(C)(C)OC(=O)CNC(=O)c1[nH]cnc1C(=O)N[C@@H](Cc1ccccc1)C(=O)OCc1ccccc1 | 42.9% (active)
O=C(C[C@H]1C(=O)N(c2ccc(F)c(F)c2)C[C@@H]1Cc1ccccc1)Nc1ccccc1 | 26.5% (active)
CCOc1ccc(-n2c(SCC(=O)Nc3cc(C)c(NC(=O)c4ccccc4)cc3OC)nnc2-c2cccs2)cc1 | 8.96% (inactive)
CCOc1ccc(Nc2nc(Cc3nnc(SCC(=O)c4ccc(C)cc4)o3)cs2)cc1 | 17.9% (inactive)
CC(C)(C)OC(=O)N1CCC(NC(=O)c2[nH]cnc2C(=O)N[C@@H](Cc2ccccc2)C(=O)OCc2ccccc2)CC1 | 35.8% (active)
COCCNC(=O)C(c1ccc(C)o1)N(Cc1ccccc1)C(=O)Cn1nnc2ccccc21 (stereo not given) | -7.67% (inactive)
Cc1cc(NC(=O)CN2C(=O)NC(CC(C)C)C2=O)no1 (stereo not given) | 26.2% (active)
FC(F)(F)Oc1ccccc1C(c1nnnn1C1CCCCC1)N1CCN(C/C=C/c2ccccc2)CC1 (stereo not given) | 17.1% (inactive)
C=CC[C@H](CC(=O)N(CCO)Cc1ccccc1)C(=O)N[C@@H](COC(=O)[C@@H](CC=C)Cc1ccc(F)cc1)Cc1ccccc1 | 25.1% (active)
O=C(c1ccccc1)N1CCN(c2ccc([N+](=O)[O-])c(NCc3ccco3)c2)CC1 | 14.8% (inactive)
COc1cccc(CNc2nc(C(F)(F)F)nc3ccccc23)c1 | 8.29% (inactive)
CCOc1ccccc1CNS(=O)(=O)c1cc(-c2cc(C)no2)ccc1C | 1.34% (inactive)
C=CCOc1ccccc1/C=N/NC(=O)Cc1ccccc1 | -0.63% (inactive)
Cc1ccc(C(=O)Nc2ccc(C)c(S(=O)(=O)N(C)C)c2)s1 | 19.2% (inactive)
CC(C)C(=O)Nc1cccc(NC(=S)NC(=O)C(c2ccccc2)c2ccccc2)c1 | 31.3% (active)
CC(=O)Nc1ccc(S(=O)(=O)N2CCN(CCCOc3cc(C)ccc3C)CC2)cc1 | 12.4% (inactive)

SMILES | inhibition
COc1ccc(-c2cc(C3CCN(c4ncccc4[N+](=O)[O-])CC3)[nH]n2)cc1 | 27.1% (active)
CN(C(=O)c1cccc(NC(=O)Cc2cccc([N+](=O)[O-])c2)c1)C1CCCCC1 | 19.9% (active)
Cc1nnc(SCC(=O)Nn2cnnc2)s1 | -7.63% (inactive)
O=C(COc1ccc(Cl)cc1)N1CCN(c2cccc(C(F)(F)F)c2)CC1 | 18.6% (inactive)
COc1ccc(C(=O)C2CCCN(S(=O)(=O)c3cccc(C)c3)C2)c(C)c1 (stereo not given) | 11.7% (inactive)
Cc1cc(C)cc(NC(=S)NCCc2c[nH]c3ccccc23)c1 | 14% (inactive)
COC(=O)c1c(C)[nH]c(C(=O)/C=C/c2ccc(Cl)cc2)c1C | -38.4% (inactive)
N/C(Cc1ccc([N+](=O)[O-])cc1)=N\OC(=O)COc1ccc2ccccc2c1 | 11.5% (inactive)
CC(C)N(C(=O)[C@H]1C[C@H](CC(=O)NC(C)(C)C)C(=O)N2CCc3c([nH]c4ccc(Cl)cc34)[C@]12C)C(C)C | 15.5% (inactive)
Cc1ccc(Cn2nnc3c(=O)[nH]c(C4CCN(S(=O)(=O)/C=C/c5ccccc5)CC4)nc32)cc1 | 41.6% (active)
CCn1c(Cc2cccs2)nnc1SCC(=O)c1ccc(C)cc1 | 2.71% (inactive)
CC(C)Oc1cc(F)ccc1-c1cc(C(=O)Nc2cccc(Cl)c2)[nH]n1 | 25.8% (active)
CCOc1ccc(OCC)c(-c2c(=O)n(OCc3ccc(Cl)cc3)c3ccccc3[n+]2[O-])c1 | -2.21% (inactive)
CC(C)(C)N1C(=O)[C@H]2[C@@H](c3ccc(Br)cc3)N3C(=O)N(c4cccc(Cl)c4)C(=O)[C@@]3(C)[C@H]2C1=O | 22.2% (active)
Cn1nc(C(F)(F)F)c2cc(NC(=O)OCC(C)(C)C)sc21 | 13% (inactive)
COc1ccc([C@@H]2[C@@H]3C(=O)N(C(C)(C)C)C(=O)[C@@H]3[C@]3(Cc4ccccc4)C(=O)N(c4cccc(Br)c4)C(=O)N23)cc1 | 28.6% (active)
Cc1ccc(NC(=S)NNC(=O)CSc2nnc(SCc3ccccc3Cl)s2)cc1 | 37.1% (active)
CN(C)c1ccc(NC(=O)NC2CCCCN(Cc3ccc(Cl)cc3)C2=O)cc1 (stereo not given) | 1.4% (inactive)
Cc1sc2nc(SCC(=O)c3ccc(O)c(O)c3)n(Cc3ccco3)c(=O)c2c1C | 16.8% (inactive)
CC(=O)Nc1ccc(S(=O)(=O)Oc2ccc(Br)cc2C(=S)N2CCOCC2)cc1 | 13.5% (inactive)
COc1ccc(Cl)cc1NC(=O)COC(=O)C(CC(C)C)N1C(=O)C2CC=CCC2C1=O (stereo not given) | 17.9% (inactive)
COc1cccc(/C=N/NC(=O)c2cccc([N+](=O)[O-])c2)c1OS(=O)(=O)c1ccc(C)cc1 | 27.1% (active)
COc1cc(/C=N/n2c(C)n[nH]c2=S)ccc1OCc1ccccc1 | -1.14% (inactive)
Cc1ccc(C)c(NC(=S)NNC(=S)Nc2ccc(C(C)C)cc2)c1 | 32.5% (active)
CS(=O)(=O)Nc1cccc(C2=NN(S(=O)(=O)c3ccccc3)C(c3cccs3)C2)c1 (stereo not given) | 11.9% (inactive)
NS(=O)(=O)c1ccc(NC(=O)COC(=O)C2(c3ccc(F)cc3)CCCC2)cc1 | 24.3% (active)
